This is a sample that favours compounds with a hit; in the whole collection about 2.4% have one here.
SR-BI HDL uptake = blocks mouse SR-BI lipid uptake from DiI-HDL; Q61009; ldlA[mSR-BI] CHO cells, DiI-HDL uptake fluorescence, 3 h; AID 488896; actives 0.96% (n = 320,000); inhibition, % at 12.5 µM;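 active = mean replicate inhibition of at least 70% and a set share of replicates each scoring 70 or more; inconclusive = meets just one of the two criteria; inactive = fails both criteria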;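 note: 0% = median of neutral control wells and 100% = median of positive control wells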
HTR2A ag = mouse HTR2A agonism via beta-arrestin recruitment. activation, % at 7.6 µM. actives 0.66% (n = 360,000). CHO-K1 mHTR2A beta-arrestin complementation, luminescence; percent of 30 µM serotonin response;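 active = activation above a run cutoff, the mean activation of all tested compounds plus 3 SD, cut at about 14% in these data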;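 note: 0% = plate median of compound wells and 100% = 30 µM serotonin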
Target sequence (P35363 whole entry, looked up): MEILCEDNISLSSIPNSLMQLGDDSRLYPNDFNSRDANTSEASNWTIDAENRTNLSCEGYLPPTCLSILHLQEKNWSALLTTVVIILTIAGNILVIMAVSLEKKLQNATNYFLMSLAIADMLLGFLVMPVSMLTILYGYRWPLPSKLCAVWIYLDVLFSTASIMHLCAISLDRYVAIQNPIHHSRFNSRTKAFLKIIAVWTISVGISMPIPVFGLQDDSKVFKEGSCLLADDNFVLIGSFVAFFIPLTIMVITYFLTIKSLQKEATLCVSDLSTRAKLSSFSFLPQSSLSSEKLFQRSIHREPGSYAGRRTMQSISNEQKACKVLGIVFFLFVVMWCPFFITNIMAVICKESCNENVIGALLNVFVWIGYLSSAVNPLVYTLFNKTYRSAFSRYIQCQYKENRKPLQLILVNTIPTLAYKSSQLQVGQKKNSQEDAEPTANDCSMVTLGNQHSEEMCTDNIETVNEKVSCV
MIN6 prolif = MIN6 beta-cell proliferation induction. MIN6 cells proliferation, ATPlite luminescence, 48 h; cells starved in 0.2% serum; 100% = growth in 10% serum. proliferation, % at 10 µM. actives 0.29% (n = 330,000). AID 2380;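 active = compounds whose signal lies at least 3.5 SD above the mean of all wells on their plate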;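 note: 0% = DMSO-treated cells in low-serum medium and 100% = 10% serum control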
Calb FLC = affects C. albicans growth with fluconazole; C. albicans CaCi-2 + fluconazole, Alamar Blue growth, 48 h; actives 0.57% (n = 300,000); growth inhibition, % (no concentration beside the values);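 active = growth inhibition above about 58% in most replicates, limit read from the data, passing the limit was not always enough; inconclusive = exactly half the replicates above a set limit; inactive = most replicates below a set limit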;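 note: all wells also contain fluconazole at 8 µg/ml as a sub-toxic cotreatment; 0% = median of DMSO wells and 100% = median of geldanamycin control wells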
Ins promoter up = MIN6 insulin promoter up-regulation; actives 0.3% (n = 190,000); z-score at 5 µM; MIN6 insulin promoter-GFP reporter, high-content imaging; hits give high values; AID 1625;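 active = z-score above 3 at 5 µM with at least 500 cells counted in the well; inconclusive = wells under 500 cells, flagged as cytotoxic or low count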
SR-BI uptake up = activators of SR-BI mediated HDL lipid uptake. activation, % at 12.5 µM. CHO ldlA[mSR-BI] cells, DiI-HDL uptake fluorescence, 3 h; 100 = double the neutral-control signal. actives 0.096% (n = 320,000). AID 504775;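 active = mean replicate activation of at least 60% and every replicate at or above 60%; inconclusive = mean or all-replicate condition met, but not both; inactive = mean below 60% and not all replicates reaching 60%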;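 note: 0% = median plate neutral-control signal and 100% = twice that signal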
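Test system: SR-BI-overexpressing, LDLR-lacking CHO cells; Medium: Ham's F12 with 0.5% BSA, HEPES 25 mM, pH 7.4; Schedule: 3 h, 37 °C; Technique: bottom-read fluorescence, 550/595 nm.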
* = called active by the depositor.

`C=CCc1cccc(/C=N/NC(=O)CNc2cccc3ccccc23)c1O` gave SR-BI HDL uptake 28.3, HTR2A ag -3.7, MIN6 prolif -5.6, Calb FLC 92.2* and SR-BI uptake up -28.3.
Screening CCOc1ccccc1N1CCN(Cc2cccc(OC)c2O)CC1 returned SR-BI HDL uptake 7.3, HTR2A ag -1.0, MIN6 prolif 2.8, Calb FLC -2.4, Ins promoter up -1.31 and SR-BI uptake up -7.3.
CCCNC(=O)c1ccc2c(=O)c(O)c(-c3ccc(OC)cc3)[nH]c2c1 was read as SR-BI HDL uptake 25.1, HTR2A ag -5.4, MIN6 prolif -4.3, Calb FLC 81.6*, Ins promoter up -0.63 and SR-BI uptake up -25.1.
O=C(CSc1nc(-c2ccco2)cc(C(F)(F)F)n1)NCCc1ccccc1 was read as SR-BI HDL uptake -9.5, HTR2A ag -2.1, MIN6 prolif 0.6, Calb FLC 98.2*, Ins promoter up -0.74 and SR-BI uptake up 9.5.
`Cc1cc(O)c(/C=N/Nc2ccc(F)cc2)c(=O)o1` gave SR-BI HDL uptake -18.5, HTR2A ag 4.3, MIN6 prolif 1.2, Calb FLC 121.5*, Ins promoter up -1.02 and SR-BI uptake up 18.5.
Screening Cc1cc(-c2csc(N)n2)c(C)n1-c1ccc(Cl)c(Cl)c1 returned SR-BI HDL uptake 70.2*, HTR2A ag -3.4, MIN6 prolif -4.7, Calb FLC -4.4, Ins promoter up 0.09 and SR-BI uptake up -70.2.
For O=C(N/C(=C\c1ccc([N+](=O)[O-])cc1)C(=O)N1CCCCC1)c1ccccc1Br the results were SR-BI HDL uptake 48.3, HTR2A ag 0.2, MIN6 prolif 0.3, Calb FLC inconclusive, Ins promoter up -0.57 and SR-BI uptake up -48.3.
COc1cc(CCC(=O)OCC(=O)N2CCc3ccccc32)cc(OC)c1OC was read as SR-BI HDL uptake 5.7, HTR2A ag -2.8, MIN6 prolif -4.3, Calb FLC -4.2 and SR-BI uptake up -5.7.
Screening CCN1/C(=C/c2cc[n+](CCCS(=O)(=O)[O-])c3ccccc23)Sc2ccccc21 returned SR-BI HDL uptake -10.8, HTR2A ag 2.0, MIN6 prolif -4.6, Calb FLC -10.1, Ins promoter up 6.08* and SR-BI uptake up 10.8.
For COCCn1c(N)c(N(Cc2ccccc2)C(=O)COc2ccccc2F)c(=O)[nH]c1=O the results were SR-BI HDL uptake -14.4, HTR2A ag -2.1, MIN6 prolif -0.4 and SR-BI uptake up 14.4.
For Nc1ccccc1C(=O)N1O[C@@H]2C=C[C@H]1CC2 the results were SR-BI HDL uptake -3.4, HTR2A ag 0.9 and SR-BI uptake up 3.4.
Screening O=[N+]([O-])c1ccc(Nc2cccc3c2[nH]c2c(-c4ccccc4)nccc23)c([N+](=O)[O-])c1 returned SR-BI HDL uptake 79.2*, HTR2A ag -3.5 and SR-BI uptake up -79.2.
Screening CCOc1ccc(C(Nc2cccnc2)c2cc(Cl)c3cccnc3c2O)cc1 (configuration not stated) returned SR-BI HDL uptake 1.2, HTR2A ag -15.2, MIN6 prolif -5.8, Calb FLC 109.5*, Ins promoter up 0.41 and SR-BI uptake up -1.2.
For O=C(/C=C/c1ccc(Cl)cc1)N1CCN(CCN2C(=O)c3cccc4cccc(c34)C2=O)CC1 the results were SR-BI HDL uptake 77.9*, HTR2A ag 1.6 and SR-BI uptake up -77.9.
For CCCc1cc(=O)[nH]c(SCC(=O)NC2(C#N)CCCCC2)n1 the results were SR-BI HDL uptake -9.0, HTR2A ag 4.2, MIN6 prolif 0.1 and SR-BI uptake up 9.0.
`Nc1nc(CN2CCN(c3ccccn3)CC2)nc(Nc2ccc(F)cc2)n1` gave SR-BI HDL uptake 5.2, HTR2A ag 12.9, MIN6 prolif -0.4, Calb FLC 92.3*, Ins promoter up -0.72 and SR-BI uptake up -5.2.
`CCc1nc2c(OCc3ccc(F)c(F)c3)cccn2c1N(C)C(=O)c1cccs1` gave HTR2A ag 1.6.
Screening Nc1nn2cc(-c3ccc(Br)cc3)nc2c2ccccc12 returned HTR2A ag -1.6, MIN6 prolif -5.6, Calb FLC 98.7* and Ins promoter up -0.67.
For COc1cccc2c1C(=O)c1c(O)c3c(c(O)c1C2=O)C[C@@](O)(C(C)=O)C[C@@H]3O[C@H]1C[C@H](N)[C@H](O)[C@H](C)O1 the results were SR-BI HDL uptake 50.7, HTR2A ag 0.1 and SR-BI uptake up -50.7.
`Cc1ccccc1C(=O)NC1CCN(CC(=O)NCc2ccccc2)CC1` gave SR-BI HDL uptake -15.4, HTR2A ag 0.2, MIN6 prolif -0.6, Calb FLC 15.5 and SR-BI uptake up 15.4.
For Cc1cc(=O)oc2cc(OC(=O)c3ccccc3)ccc12 the results were SR-BI HDL uptake 8.0, HTR2A ag -2.9, MIN6 prolif -1.6, Calb FLC -3.3, Ins promoter up 2.34 and SR-BI uptake up -8.0.
For COc1ccccc1NC(=O)COC(=O)C1=NN(c2ccccc2)C(=O)CC1 the results were SR-BI HDL uptake -28.1, HTR2A ag 0.5, MIN6 prolif -1.5 and SR-BI uptake up 28.1.
`CC1(C(=O)NS(=O)(=O)c2ccccc2)CCN1C(=O)CCc1ccccc1` (configuration not stated) gave HTR2A ag 1.8.
For CC(C)[C@@H]1Cc2[nH]n(C)c(=O)c2[C@H](c2ccc(F)cc2)O1 the results were HTR2A ag 4.0.
For Cc1cc(C(=O)CSc2nc(N)cc(=O)[nH]2)c(C)n1CCc1ccc(F)cc1 the results were SR-BI HDL uptake 89.8*, HTR2A ag -7.2, MIN6 prolif 1.5, Calb FLC -3.8, Ins promoter up 0.19 and SR-BI uptake up -89.8.
Screening Cc1ccc(C(=O)c2cc([N+](=O)[O-])ccc2N2CCCCC2)c(C)c1 returned SR-BI HDL uptake 74.9*, HTR2A ag -2.2, MIN6 prolif 0.0, Calb FLC -0.9, Ins promoter up -1.32 and SR-BI uptake up -74.9.
COC(=O)c1cc(OC)nc2ccc(Br)cc12 was read as SR-BI HDL uptake 5.1, HTR2A ag 7.2, MIN6 prolif 0.7, Calb FLC -3.1, Ins promoter up -0.31 and SR-BI uptake up -5.1.
CC(Nc1ncnc2ccccc12)c1ccccc1 (configuration not stated) was read as SR-BI HDL uptake -14.1, HTR2A ag -3.7, MIN6 prolif -4.1, Calb FLC 76.2* and SR-BI uptake up 14.1.
O=S(=O)(c1ccc(Cl)c(Cl)c1)c1snnc1-c1ccccc1 was read as SR-BI HDL uptake 27.4, HTR2A ag -10.9, Calb FLC 94.8*, Ins promoter up 0.77 and SR-BI uptake up -27.4.
For Oc1c(C(Nc2nccs2)c2ccc(C(F)(F)F)cc2)ccc2cccnc12 (configuration not stated) the results were HTR2A ag -6.4 and Calb FLC 102.5*.
Screening O=C(c1ccc(C(=O)N2CCN(c3ccccc3F)CC2)nc1)N1CCN(c2ccccc2F)CC1 returned HTR2A ag 0.8, MIN6 prolif 2.4, Calb FLC 95.1* and Ins promoter up -0.08.
